Screening results deposited in PubChem BioAssay by several laboratories.
NF-kB expr up = activators of NF-kB expression in neurons, primary screen, cell-based, HTS | human neuronal cells, NF-kB reporter expression; hits give high values | fold change at 12.5 µM | hit rate 1.6% among 190,000 | AID 1239, 2008; in the data active = fold change above about 3.3
STAT3 activator = IL-6 driven STAT3 reporter potentiators, primary screen, U3A cells, luciferase, luminescence, MLSCN library. hit rate 0.91% among 190,000. IL-6 STAT3-luciferase reporter; 100% = signal with IL-6 EC80 alone. activation (% of control), % at 5.6 µM;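 active = activation above the screen-wide mean of compound activation plus 3 SD, cut at about 130% in these data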;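 also: 0% = background luminescence of wells with medium and substrate only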
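system = STAT3-luciferase reporter U3A cells | reagent = IL-6 stimulus at 33 ng/mL final | timing = 1 h compound pre-exposure, 6 h IL-6 stimulation, 37 °C | measured by = luminescence | evaluation = % activation versus median of IL-6-stimulated wells | control set = IL-6-only wells as 100% reference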
STAT3 inh = IL-6 driven STAT3 reporter inhibitors, primary screen, U3A cells, luciferase, luminescence, MLSCN library; IL-6 STAT3-luciferase reporter; host cell line lacks STAT1; hit rate 0.89% among 190,000; AID 862, 2007; inhibition, % at 5.5 µM;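 active = inhibition above the mean inhibition across all screened compounds plus 3 SD, cut at about 44% in these data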;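 also: 0% = DMSO only wells and 100% = 100 µM nifuroxazide control wells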
STAT1 act = STAT1 signaling activators, primary screen, cell-based, HTS, luciferase reporter; NIH 3T3 STAT1-luciferase reporter, IFN-gamma, luminescence; 100% = IFN-gamma alone, no compound; hit rate 2.6% among 200,000; activation (% of control), % at 5.5 µM;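 active = activation above the screen-wide mean activation plus 3 SD, cut at about 130% in these data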;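 also: raw ratio to IFN-gamma control signal so 100% means no change and 0% no light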
STAT1 blocker = STAT1 signaling inhibitors, primary screen, cell-based, HTS, luciferase reporter; hit rate 0.35% among 200,000; AID 920, 2007; NIH 3T3 STAT1-luciferase reporter, IFN-gamma, luminescence; inhibition, % at 5.5 µM;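 active = inhibition above a set limit, the mean inhibition across all tested compounds plus 3 SD, cut at about 34% in these data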;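 also: 0% = IFN-gamma with DMSO and 100% = IFN-gamma with 300 µM nifuroxazide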
APP 5'UTR act = activators of APP 5'UTR luciferase reporter, primary screen, SH-SY5Y cells. activation, % at 2 µM. hit rate 1% among 190,000. SH-SY5Y APP 5'UTR luciferase reporter, luminescence; zero percent = DMSO vehicle wells;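 active = activation above a set limit, based on mean plus 3 SD of controls, cut at about 140% in these data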
STAT1 act conf = STAT1 signaling activators, confirmation, cell-based, HTS, luciferase reporter. activation (% of control), % at 5.7 µM. shares compounds with STAT1 act. hit rate 97% among 1,200. NIH 3T3 STAT1-luciferase reporter, IFN-gamma potentiation, luminescence; 100% = IFN-gamma EC80 alone, no compound;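 active = activation above a set limit carried over from the earlier primary STAT1 screen, cut at about 140% in these data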;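 also: simple ratio to median IFN-gamma plus DMSO wells so 0% means no light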
NFkB act = NF-kB reporter activators, TNF-alpha stimulated, counter-screen for STAT1 activator project, cell-based, HEK293T, luciferase luminescence | shares compounds with STAT1 act | 100% = TNF-alpha with vehicle only | activation (% of control), % at 5.7 µM | hit rate 43% among 1,200 | AID 1306, 2008;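 active = activation above the mean of solvent-only control wells plus 3 SD, set per campaign, cut at about 130% in these data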;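 also: TNF-alpha given at a submaximal dose yielding about 80% of full reporter signal; values are well signal over median control so 100% means no change and 0% no light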
STAT3 act 2 = STAT3 reporter activation by STAT1 hits, confirmation, counter-screen for STAT1 activator project, U3A cells, luciferase, luminescence | activation (% of control), % at 5.7 µM | IL-6; cells lack STAT1; 100 = IL-6 alone, no compound effect | shares compounds with STAT1 act | hit rate 46% among 1,200;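 active = activation above the solvent-only control well mean plus 3 SD, set per plate batch, cut at about 110% in these data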;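 also: 0% = no luminescence and 100% = median IL-6 plus DMSO wells; higher means more STAT3 reporter activation so hits are non-selective activators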
* hit, by the source's call. Shown are actives, neighbours in structure and some others; about 5.1% of the full set was active somewhere.

Results for COCCNc1nnc(SC(C)C(=O)Nc2ccc(-c3nc4ccc(C)cc4s3)cc2)s1 (centres undefined) ?
NF-kB expr up: 4.48*; STAT3 activator: 81.8; STAT3 inh: 20.4; STAT1 act: 159.8*; STAT1 blocker: -65.8; APP 5'UTR act: -14.1; STAT1 act conf: 200.4*; NFkB act: 123.1; STAT3 act 2: 102.2

What do the screens show for `COc1ccc2c(c1)CC/C2=N\OC(=O)c1cccc(C)c1`?
NF-kB expr up: 5.87*; STAT3 activator: 99.0; STAT3 inh: 3.8; STAT1 act: 165.3*; STAT1 blocker: -73.0; APP 5'UTR act: 77.6; STAT1 act conf: 183.1*; NFkB act: 136.8*; STAT3 act 2: 98.5

Results for Cc1cccc(Nc2nc3c(s2)CCCC3)c1 ?
NF-kB expr up: 6.57*; STAT3 activator: 106.8; STAT3 inh: -9.4; STAT1 act: 163.9*; STAT1 blocker: -71.8; APP 5'UTR act: 120.4; STAT1 act conf: 207.7*; NFkB act: 146.1*; STAT3 act 2: 105.1

How did O=C(NCc1nc2ccccc2[nH]1)C1=C[C@H](c2ccc3c(c2)OCO3)C[C@H](OCc2ccc(CO)cc2)O1 do in these assays?
NF-kB expr up: 0.79; STAT1 act: 103.4; STAT1 blocker: -2.1; APP 5'UTR act: 8.8

Results for CC(=O)c1c(C)oc(C)c1CSCc1ccc(C(=O)O)o1 ?
NF-kB expr up: 1.08; STAT3 activator: 104.9; STAT3 inh: 1.5; STAT1 act: 105.9; STAT1 blocker: -6.5; APP 5'UTR act: -5.9

Results for COc1cc(SC)ccc1C(=O)Nc1ccc2c(c1)OCO2 ?
NF-kB expr up: 7.57*; STAT3 activator: 92.8; STAT3 inh: 8.8; STAT1 act: 153.2*; STAT1 blocker: -56.6; APP 5'UTR act: 169.5*; STAT1 act conf: 249.8*; NFkB act: 135.6*; STAT3 act 2: 105.5

What do the screens show for `CCOc1cc(C)c(C(C)C)cc1S(=O)(=O)NCc1ccccn1`?
NF-kB expr up: 0.9; STAT3 activator: 106.2; STAT3 inh: -3.3; STAT1 act: 95.8; STAT1 blocker: 4.5; APP 5'UTR act: -16.4

What do the screens show for `O=C(CCS(=O)(=O)c1ccccc1)NC12CC3CC(CC(C3)C1)C2`?
NF-kB expr up: 2.76; STAT3 activator: 112.9; STAT3 inh: -15.6; STAT1 act: 151.3*; STAT1 blocker: -58.2; APP 5'UTR act: -3.2; STAT1 act conf: 183.8*; NFkB act: 133.4*; STAT3 act 2: 127.8*

What do the screens show for `O=c1/c(=C/c2ccc([N+](=O)[O-])cc2)sc2n1CCCN=2`?
NF-kB expr up: 1.81; STAT3 activator: 95.7; STAT3 inh: 9.3; STAT1 act: 156.9*; STAT1 blocker: -61.9; APP 5'UTR act: 20.6; STAT1 act conf: 182.8*; NFkB act: 134.6*; STAT3 act 2: 96.6

Results for COc1cnc(SCc2ccc(Cl)cc2)nc1Cl ?
NF-kB expr up: 1.07; STAT3 activator: 102.0; STAT3 inh: 3.4; STAT1 act: 120.7; STAT1 blocker: -23.0

How did O=C(Nc1cccc([N+](=O)[O-])c1)c1ccc(-c2ccccc2)cc1 do in these assays?
NF-kB expr up: 1; STAT3 activator: 89.0; STAT3 inh: 12.7; STAT1 act: 100.6; STAT1 blocker: -0.7; APP 5'UTR act: 29.1

How did Cc1nc(NC(=O)COC(=O)CCc2nc3ccccc3s2)c(Cl)cc1Cl do in these assays?
NF-kB expr up: 1.13; STAT3 activator: 104.5; STAT3 inh: -6.9; STAT1 act: 100.7; STAT1 blocker: -0.8; APP 5'UTR act: 11.3

What do the screens show for `c1ccc(SCc2cc(-c3ccccc3)no2)cc1`?
NF-kB expr up: 2.14; STAT3 activator: 96.6; STAT3 inh: 13.9; STAT1 act: 161.8*; STAT1 blocker: -70.0; APP 5'UTR act: 115.5; STAT1 act conf: 175.5*; NFkB act: 126.6; STAT3 act 2: 102.2

What do the screens show for `CCOC(=O)c1sc2nc3c(cc2c1N)COC(C(C)C)C3` (centres undefined)?
NF-kB expr up: 1.38; STAT3 activator: 70.6; STAT3 inh: 37.3; STAT1 act: 214.4*; STAT1 blocker: -125.5; APP 5'UTR act: 144.9*; STAT1 act conf: 233.0*; NFkB act: 109.6; STAT3 act 2: 75.3

What do the screens show for `COc1ccc(CN2CCNC(=O)C2CC(=O)N2CCCO2)c(OC)c1` (centres undefined)?
NF-kB expr up: 1.17; STAT3 activator: 97.5; STAT3 inh: 4.4; STAT1 act: 109.3; STAT1 blocker: -11.2; APP 5'UTR act: 7.3

Results for CCOC(=O)C(=NC(C)CC)NNc1ccc(Br)cc1 (centres undefined) ?
NF-kB expr up: 1.27; STAT3 activator: 112.4; STAT3 inh: -10.2; STAT1 act: 104.3; STAT1 blocker: -4.7; APP 5'UTR act: -5.0

What do the screens show for `Cc1cc(C(=O)Nc2ccccc2)oc1C`?
NF-kB expr up: 3.45*; STAT3 activator: 90.8; STAT3 inh: 14.7; STAT1 act: 154.7*; STAT1 blocker: -60.0; APP 5'UTR act: 97.8; STAT1 act conf: 169.8*; NFkB act: 135.8*; STAT3 act 2: 109.7

Results for Cc1ccc(OCc2ccc(Br)cc2)c([N+](=O)[O-])n1 ?
NF-kB expr up: 3.78*; STAT3 activator: 108.7; STAT3 inh: 0.0; STAT1 act: 154.0*; STAT1 blocker: -58.2; APP 5'UTR act: 156.2*; STAT1 act conf: 175.0*; NFkB act: 140.8*; STAT3 act 2: 117.6*

Results for CC(C)=CC(=O)Nc1ccc(Br)cc1 ?
NF-kB expr up: 5.61*; STAT3 activator: 91.1; STAT3 inh: 13.7; STAT1 act: 154.3*; STAT1 blocker: -59.2; APP 5'UTR act: 123.4; STAT1 act conf: 171.6*; NFkB act: 141.2*; STAT3 act 2: 108.7

How did O=C(Cc1nc2ccccc2[nH]c1=O)c1ccccc1 do in these assays?
NF-kB expr up: 0.97; STAT3 activator: 129.1; STAT3 inh: -24.8; STAT1 act: 175.4*; STAT1 blocker: -84.0; APP 5'UTR act: 160.0*; STAT1 act conf: 196.2*; NFkB act: 122.5; STAT3 act 2: 154.8*
